Test results reported in ChEMBL document CHEMBL2016445, “Discovery of a novel class of potent and orally bioavailable sphingosine 1-phosphate receptor 1 antagonists” (J Med Chem, 2012).
pIC50: −log10 of the molar value.

Columns and labels:
[1] = molecular target: T1, Sphingosine 1-phosphate receptor 1 (Homo sapiens, UniProt P21453); assay: Antagonist activity at S1P1 receptor expressed in HEK293 cells assessed as inhibition of S1P-induced cAMP response after 90 mins by spectrophotometry; type: functional, cell-based
[2] = Drug uptake in nu/nu homozygous mouse plasma at 100 mg/kg, po as a solution in 10% EtOH/40% PEG400/water + 1:1 HCl after 1 hr by HPLC/MS/MS analysis; type: ADME, organism-based; set-up: dose 100 mg/kg, route oral
Summary of the method: (§1)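 Female Nu/Nu mice (~8 wk, 20-22 g) given a single 100 mpk oral dose at 10 mL/kg. Vehicles: 10% EtOH/45% or 40% PEG400/water + 1 molar equiv HCl, 10% EtOH/40% PEG400/20% Captisol + HCl, or 10% NMP/90% corn oil. Heparinized blood collected 1 and 4 h post-dose; plasma analysed by HPLC/MS/MS.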

[3] = Drug uptake in nu/nu homozygous mouse plasma at 100 mg/kg, po as a solution in 10% EtOH/40% PEG400/water + 1:1 HCl after 4 hrs by HPLC/MS/MS analysis; type: ADME, organism-based; set-up: dose 100 mg/kg, route oral; summary of the method: as §1
[4] = Drug uptake in nu/nu homozygous mouse plasma at 100 mg/kg, po as a suspension in 10% NMP/corn oil after 1 hr by HPLC/MS/MS analysis; type: ADME, organism-based; set-up: dose 100 mg/kg, route oral; summary of the method: as §1
[5] = Drug uptake in nu/nu homozygous mouse plasma at 100 mg/kg, po as a suspension in 10% NMP/corn oil after 4 hrs by HPLC/MS/MS analysis; type: ADME, organism-based; set-up: dose 100 mg/kg, route oral; summary of the method: as §1
[6] = Metabolic stability of the compound in mouse liver microsomes assessed as compound oxidation measuring disappearance of compound at 15 uM after 30 mins by LC/MS/MS analysis; type: ADME, Microsome; conditions: read-out: Drug degradation
Summary of the method: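 Incubated in duplicate for 30 min at 37 °C: 15 µM compound, 0.15% DMSO, 0.5 mg/mL mouse liver microsomes, 1 mM NADPH, 100 mM potassium phosphate pH 7.4. Stopped with acetonitrile containing 0.1% formic acid. Parent remaining measured by LC/MS/MS; disappearance calculated relative to no-NADPH controls.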

[7] = molecular target: T1, Sphingosine 1-phosphate receptor 1; assay: Antagonist activity at S1P1 receptor expressed in HEK293 cells assessed as inhibition of S1P-induced tango beta-arrestin recruitment preincubated for 30 mins prior S1P addition measured after 16 to 18 hrs by luciferase reporter gene assay; type: functional, cell-based
[8] = molecular target: Sphingosine 1-phosphate receptor 2 (Homo sapiens, UniProt O95136); assay: Antagonist activity at S1P2 receptor expressed in HEK293 cells assessed as inhibition of S1P-induced tango beta-arrestin recruitment preincubated for 30 mins prior S1P addition measured after 16 to 18 hrs by luciferase reporter gene assay; type: functional, cell-based
[9] = molecular target: Sphingosine 1-phosphate receptor 3 (Homo sapiens, UniProt Q99500); assay: Antagonist activity at S1P3 receptor expressed in HEK293 cells assessed as inhibition of S1P-induced tango beta-arrestin recruitment preincubated for 30 mins prior S1P addition measured after 16 to 18 hrs by luciferase reporter gene assay; type: functional, cell-based
[10] = Antitumor activity against human MDA-MB-231T cells xenografted in athymic nude mouse assessed as tumor growth inhibition at 300 mg/kg, po qd for 14 days post implantation measured for 14 days; type: functional; conditions: 336 h, read-out: TGI
Summary of the method: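 MDA-MB-231T cells grown in DMEM with 10% FBS. 1 x 10⁶ cells in ice-cold HBSS implanted into the mammary fat pad of female athymic nude (NCr) mice, 5-8 wk. Daily oral dosing at 10 mL/kg, solutions made fresh daily. Tumor weight measured twice weekly; TGI calculated against vehicle and staging-day weights; 2-tailed t-test, p<0.05.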

[11] = system: Mus musculus; assay: Toxicity in athymic nude mouse xenografted with human MDA-MB-231T cells assessed as body weight loss at 300 mg/kg, po qd for 14 days post implantation measured for 14 days; type: organism-based; set-up: dose 300 mg/kg, route oral; conditions: in vivo, 336 h
Summary of the method: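 Female NCr athymic nude mice bearing mammary fat pad MDA-MB-231T tumors (1 x 10⁶ cells). Dosed orally once daily at 10 mL/kg from fresh solutions. Body weights recorded daily; clinical signs and survival monitored daily.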

[12] = Drug uptake in nu/nu homozygous mouse plasma at 100 mg/kg, po as a solution in 10% EtOH/45% PEG400/water + 1:1 HCl after 1 hr by HPLC/MS/MS analysis; type: ADME, organism-based; set-up: dose 100 mg/kg, route oral; summary of the method: as §1
[13] = Drug uptake in nu/nu homozygous mouse plasma at 100 mg/kg, po as a solution in 10% EtOH/45% PEG400/water + 1:1 HCl after 4 hrs by HPLC/MS/MS analysis; type: ADME, organism-based; set-up: dose 100 mg/kg, route oral; summary of the method: as §1

T1 sequence (P21453 whole entry): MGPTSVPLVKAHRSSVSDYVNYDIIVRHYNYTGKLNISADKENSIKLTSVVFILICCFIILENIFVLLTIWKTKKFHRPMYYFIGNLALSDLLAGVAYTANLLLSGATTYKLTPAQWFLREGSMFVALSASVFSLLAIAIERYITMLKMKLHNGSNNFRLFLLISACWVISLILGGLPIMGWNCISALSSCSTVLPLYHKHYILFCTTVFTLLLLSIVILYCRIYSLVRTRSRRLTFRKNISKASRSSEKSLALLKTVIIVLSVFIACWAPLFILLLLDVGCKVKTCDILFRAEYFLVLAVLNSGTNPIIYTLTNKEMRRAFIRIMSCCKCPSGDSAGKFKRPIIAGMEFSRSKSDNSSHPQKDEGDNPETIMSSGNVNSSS
Chain of Sphingosine 1-phosphate receptor 2 (O95136 whole entry): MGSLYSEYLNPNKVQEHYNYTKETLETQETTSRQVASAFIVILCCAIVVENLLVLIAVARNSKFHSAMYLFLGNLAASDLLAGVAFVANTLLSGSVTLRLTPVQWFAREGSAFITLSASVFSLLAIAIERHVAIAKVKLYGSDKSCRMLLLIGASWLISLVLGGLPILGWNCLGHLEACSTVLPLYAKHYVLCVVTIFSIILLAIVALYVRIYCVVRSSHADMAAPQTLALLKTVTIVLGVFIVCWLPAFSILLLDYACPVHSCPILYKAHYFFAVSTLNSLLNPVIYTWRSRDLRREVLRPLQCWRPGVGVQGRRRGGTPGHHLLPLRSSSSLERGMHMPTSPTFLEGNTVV
Chain of Sphingosine 1-phosphate receptor 3 (Q99500 whole entry): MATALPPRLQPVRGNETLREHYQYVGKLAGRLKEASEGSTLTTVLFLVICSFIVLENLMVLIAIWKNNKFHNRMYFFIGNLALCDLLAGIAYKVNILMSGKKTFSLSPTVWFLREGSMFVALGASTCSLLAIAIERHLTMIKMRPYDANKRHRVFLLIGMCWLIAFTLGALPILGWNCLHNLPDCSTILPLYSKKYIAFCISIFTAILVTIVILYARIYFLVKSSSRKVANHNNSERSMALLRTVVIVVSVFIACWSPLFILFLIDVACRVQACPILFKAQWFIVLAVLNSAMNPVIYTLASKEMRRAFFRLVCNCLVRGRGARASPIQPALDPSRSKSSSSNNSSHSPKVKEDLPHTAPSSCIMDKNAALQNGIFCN

Compound `O=C(Cc1cnc[nH]1)N[C@@H](COCc1ccccc1)C(=O)Nc1ccc(Oc2cccc(Cl)c2)cc1` has a pIC50 [1] of 7.02.

With `CN(CC(=O)N[C@H](COCc1ccccc1)C(=O)Nc1ccc(Oc2ccccc2)cc1)C(=O)c1ccccc1` the pIC50 [1] was less than 5.00.

Compound `CN(CC(=O)N[C@@H](COCc1ccccc1)C(=O)Nc1ccc(Oc2ccccc2)cc1)C(=O)c1ccccc1` has a pIC50 [1] of 6.26.

`O=C(N[C@@H](COCc1ccccc1)C(=O)Nc1ccc(Oc2ccccc2)cc1)c1cnc[nH]1` showed a pIC50 [1] of less than 6.00.

In the case of `O=C(Cc1cnc[nH]1)N[C@@H](COCc1ccccc1)C(=O)Nc1ccc(Oc2ccccc2)cc1`, the pIC50 [1] was 7.48, the concentration at 1 h [2] was 5 µM and the concentration at 4 h [3] was 3 µM. For the same compound, the concentration at 1 h [4] was 4.4 µM, the concentration at 4 h [5] was 0.3 µM and the metabolised at 0.5 h, 15 µM [6] was 28%.

For `Cn1cnc(CC(=O)N[C@@H](COCc2ccccc2)C(=O)Nc2ccc(Oc3ccccc3)cc2)c1`, the pIC50 [1] was 6.64.

`O=C(Cc1cc(Cl)ccc1Cl)N[C@@H](COCc1ccccc1)C(=O)Nc1ccc(Oc2ccccc2)cc1` showed a pIC50 [1] of less than 5.00.

Compound `O=C(Cc1ccccc1F)N[C@@H](COCc1ccccc1)C(=O)Nc1ccc(Oc2ccccc2)cc1` has a pIC50 [1] of 6.30.

In the case of `O=C(Cc1cnc[nH]1)N[C@@H](COCc1ccccc1)C(=O)Nc1ccc(Oc2ccccc2)c(Cl)c1`, the pIC50 [1] was 6.68.

`O=C(Cc1cnc[nH]1)N[C@@H](COCc1ccccc1)C(=O)Nc1ccc(Oc2ccc(Cl)cc2)cc1` gave a pIC50 [1] of 7.49, a pIC50 [7] of 6.66 and a pIC50 [8] of less than 5.00. The pIC50 [9] was less than 5.00, the metabolised at 0.5 h, 15 µM [6] was 9% and the inhibition in vivo at 300 mg/kg [10] was 45%. For the same compound, the Activity [11] was “Non-toxic”, the concentration at 1 h [12] was 11 µM and the concentration at 4 h [13] was 11 µM.

For `O=C(Cc1cnc[nH]1)N[C@@H](COCc1ccccc1)C(=O)Nc1ccc(Oc2ccccc2Cl)cc1`, the pIC50 [1] was less than 5.00.

Work on `O=C(Cc1c[nH]cn1)N[C@@H](COCc1ccccc1)C(=O)Nc1ccc(Oc2ccc(F)cc2)cc1` yielded a pIC50 [1] of 7.89, a pIC50 [7] of 6.55 and a pIC50 [8] of less than 5.00. The pIC50 [9] was less than 5.00, the concentration at 1 h [2] was 8 µM and the concentration at 4 h [3] was 3 µM. The metabolised at 0.5 h, 15 µM [6] was 9%, the inhibition in vivo at 300 mg/kg [10] was 54% and the Activity [11] was “Non-toxic”.

Work on `O=C(Cc1cnc[nH]1)N[C@@H](COCc1ccccc1)C(=O)Nc1ccc(OC2CCCCC2)cc1` yielded a pIC50 [1] of 6.15.

`O=C(Cc1c[nH]cn1)N[C@@H](COCc1ccccc1)C(=O)Nc1ccc(OCc2ccccc2)cc1` gave a pIC50 [1] of 6.82.

`O=C(Cc1cnc[nH]1)N[C@@H](COCc1ccccc1)C(=O)Nc1ccc2oc3ccccc3c2c1` gave a pIC50 [1] of less than 5.00.

Work on `O=C(Cc1cnc[nH]1)N[C@@H](COCc1ccccc1)C(=O)Nc1ccc(Cc2ccccc2)cc1` yielded a pIC50 [1] of less than 5.00.

For `O=C(Cc1cnc[nH]1)N[C@@H](COCc1ccccc1)C(=O)Nc1ccc(Nc2ccccc2)cc1`, the pIC50 [1] was 6.13.
